Assay outcomes from PubChem BioAssay.
FN deposition inh: fibronectin deposition inhibition; AH1F fibroblasts, Alexa488-fibronectin deposition fluorescence, overnight; inhibition, % at 12.6 µM; hit rate 0.086% among 350,000; AID 743247;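 active = mean inhibition across replicates of 30% or more, regardless of how many single replicates reach that level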
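Assay system: AH1F fibroblasts / Quantity: 10000 cells per well / Medium: DMEM plus 2% serum, read in PBS / Reagent: labelled fibronectin 24 nM / Dosing: single dose, pinned / Times: 1 h cell attachment, overnight exposure to compound and label / Signal: fluorescence, ex 485 nm, em 525 nm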
XiGFP reactiv: X-chromosome reactivation activator; XiGFP mouse fibroblasts, % GFP-positive cells imaging, 3 d; cells co-treated with 5-aza-dC sensitizer; scaled so ellipticine positive control = 100%; activation, % at 7.58 µM; hit rate 0.055% among 360,000; AID 743238;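 active = mean normalized replicate activation at least 10% and every replicate at or above 10%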
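Assay system: SV40-immortalized XiGFP fibroblast cells, line 68-5-11; buffer or medium: DMEM plus 5-aza-dC sensitizer; compound: one concentration, pinned; timing: compounds 3 days, fix/stain 15 min at room temperature; benchmarks: positive control ellipticine, 6 µM final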
CaV13 FRET inh: Primary screen for inhibitors of IQ motif and Ca2+-dependent inactivation inhibitor domain binding in CACNA1D, Förster resonance energy transfer in living cells, … | HEK cells, CFP/YFP FRET ICDI-IQ, plate reader, 10 min; percent FRET-ratio fall versus neutral wells | inhibition, % at 12.3 µM | hit rate 0.098% among 340,000 | AID 743397;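 active = mean replicate inhibition of at least 30% and at least 1% of replicates passing that level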
CASP6 VEID inh: caspase-6 (human) enzyme inhibition | purified caspase-6, Z-VEID-R110 cleavage fluorescence | hit rate 0.53% among 350,000 | inhibition, % at 12.5 µM | P55212;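 active = mean inhibition across replicates at least about 35%, with every replicate also reaching that limit, limit read from the data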
Target sequence (P55212 24-179 limits assumed): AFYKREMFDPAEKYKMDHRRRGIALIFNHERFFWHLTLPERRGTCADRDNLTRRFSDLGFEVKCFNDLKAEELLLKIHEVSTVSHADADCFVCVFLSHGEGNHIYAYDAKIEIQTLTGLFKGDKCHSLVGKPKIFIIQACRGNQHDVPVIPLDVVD
Target sequence (P55212 194-293 limits assumed): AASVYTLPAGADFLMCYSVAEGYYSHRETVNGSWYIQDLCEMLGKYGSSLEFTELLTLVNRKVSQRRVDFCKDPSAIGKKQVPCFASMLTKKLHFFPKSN
DENV2 CPE: DENV2-induced cell death inhibition; DENV2-infected cells, cytopathic effect rescue, plate reader; CPE inhibition, % at 9.99 µM; hit rate 1.7% among 350,000; AID 651640; in the data active = CPE inhibition above about 20%, passing the limit was not always enough; tested in BHK-21 cells
Numbers stand for hits; - = inactive; ? = inconclusive; . = not tested or not shown; + = active, no number. Most compounds without a hit are left out; they make up all but 2% or so of the library.

SMILES	FN deposition inh	XiGFP reactiv	CaV13 FRET inh	CASP6 VEID inh	DENV2 CPE
CCOc1ccc(CCN2C(=S)N([C@@H](CC(C)C)CN3CCCC3CN3C(=S)NC[C@@H]3Cc3ccc(O)cc3)C[C@@H]2Cc2ccc(O)cc2)cc1 (stereo partly drawn)	-	-	-	-	31
Cc1cccc([C@@H]2[C@@H]3C(=O)N(Cc4ccccc4)C(=O)[C@@H]3[C@]3(Cc4ccccc4)C(=O)N(c4ccc(C(F)(F)F)cc4)C(=O)N23)c1	.	-	-	-	102.4
CC1CCN(CCOCCOc2ccc(Br)cc2Cl)CC1	-	-	-	.	.
CCOc1ccc2nc(NCCCNS(=O)(=O)c3ccccc3)c(C#N)cc2c1	-	.	-	.	.
COc1cccc(C(=O)Nc2ccc3c(c2)OC[C@@H](C)NC[C@@H](C)[C@H](OC)CN(C)C3=O)c1	-	-	.	-	22
COCC(=O)N1CCCCN2[C@H](CO)[C@@H](c3ccc(C#Cc4cccnc4)cc3)[C@@H]2C1	.	-	.	-	-
O=C(Nc1ccc2c(c1)OCO2)N[C@@H]1CC[C@H](CCNC(=O)C2CCC2)O[C@@H]1CO	.	-	.	-	32.3
COc1ccccc1-n1c(CNC(=O)c2ccc(S(=O)(=O)N3CCCCC3)cc2)n[nH]c1=S	.	-	.	40	-
COc1ccc(NC(=O)N2CC3(C2)CN(C(=O)CN2CCOCC2)[C@H](CO)c2[nH]c4cc(OC)ccc4c23)cc1	.	-	.	-	-
CC1(C(=O)NS(=O)(=O)Cc2ccccc2)CCN1C(=O)C/C=C/c1ccccc1 (stereo not drawn)	.	-	-	-	-
Oc1ccc(Cl)cc1CNCc1ccc(F)cc1	-	-	-	-	23
O=C(C1CC1)N1CC(=O)N2[C@H](C1)[C@@H](c1ccc(C#CCc3ccccc3)cc1)[C@@H]2CO	-	-	.	-	-
Cc1ccc(N2NC(=O)/C(=C/c3ccc(-c4ccc(Cl)c(C(=O)O)c4)o3)C2=O)cc1	-	-	-	-	-
NC(=O)c1c(NC(=O)C2CC=CCC2C(=O)O)sc2c1CCCCC2 (stereo not drawn)	.	-	.	52	-
COc1ccc2c3c(n(C)c2c1)[C@H](CO)NCC31CN(S(=O)(=O)c2ccc(C)cc2)C1	-	-	.	.	.
Cc1noc(C)c1NC(=O)Nc1ccc2c(c1)C(=O)N([C@@H](C)CO)C[C@@H](C)[C@@H](CN(C)S(=O)(=O)c1ccc(F)cc1)OCCCC[C@H](C)O2	.	-	.	-	-
COc1ccc2c3c([nH]c2c1)[C@H](CO)N(C(=O)c1ccccc1)CC31CN(Cc2cccnc2)C1	.	-	.	-	-
Cc1noc(C)c1NC(=O)Nc1cccc2c1O[C@H](CN(C)Cc1ccc(C(=O)O)cc1)[C@H](C)CN([C@@H](C)CO)C2=O	.	-	.	-	26.3
CCCC#Cc1cnc2c(c1)C(=O)N([C@H](C)CO)C[C@H](C)[C@H](CN(C)C(=O)C1CCCCC1)O2	.	-	.	.	.
C[C@@H]1CN([C@H](C)CO)S(=O)(=O)c2ccc(C#CC(C)(C)O)cc2O[C@@H]1CN(C)C	-	-	.	-	-
Cc1ccc(S(=O)(=O)N2CCN(CC(=O)Nc3ccnn3C3CCCC3)CC2)cc1	-	-	-	39	-
O=[N+]([O-])c1c(Nc2ccccc2O)cc(Cl)c2nonc12	-	-	-	-	-
O=C(OCc1ccccc1)N1CCC2CC1c1ccc(N3CCOCC3)cc12 (stereo not drawn)	-	-	-	-	-
COc1ccc(NC(=O)N(C)C[C@@H]2Oc3ccc(NS(=O)(=O)c4c(C)noc4C)cc3C(=O)N([C@H](C)CO)C[C@@H]2C)cc1	.	-	.	-	89.7
CCCOc1c(Br)cc(C2C3=C(CCCC3=O)N(C)C3=C2C(=O)CCC3)cc1OC	-	-	+	-	-
SMILES	FN deposition inh	XiGFP reactiv	CaV13 FRET inh	CASP6 VEID inh	DENV2 CPE
C[C@@H]1CN([C@@H](C)CO)C(=O)Cc2cc(NS(=O)(=O)c3ccc(F)cc3)ccc2O[C@@H]1CN(C)Cc1ccc(C(=O)O)cc1	.	-	.	-	30
COc1ccc(C2C(C(=O)Nc3ccc(F)cc3)=C(C)Nc3nc(CCCO)nn32)cc1 (stereo not drawn)	-	-	-	-	28.5
O=C(C1CCOCC1)N1CC(=O)N2[C@H](CO)[C@@H](c3ccc(-c4ccccc4F)cc3)[C@@H]2C1	.	-	.	-	-
O=C(CC(F)(F)F)N1C[C@@H]2[C@H](c3ccccc31)[C@@H](CO)N2C(=O)CN1CCOCC1	.	-	.	-	53
O=C(Cc1ccccc1)N1C[C@H]2[C@@H](c3ccccc31)[C@@H](CO)N2C(=O)C1CC1	-	-	.	-	25
CC(C)c1ccc(NC(=O)[C@H](NC(=O)[C@@H]2Cc3ccccc3CN2)c2ccccc2)cc1	-	-	-	-	56.7
CSCCC(NC(=O)COc1ccccc1)C(=O)N(C)CC(=O)Nc1c(C)cccc1C (stereo not drawn)	-	-	-	42	-
CCCC#Cc1cnc2c(c1)C(=O)N([C@@H](C)CO)C[C@H](C)[C@H](CN(C)C(=O)c1cccc(F)c1)O2	.	-	.	-	27
COc1ccc2c3c(n(C)c2c1)[C@@H](CO)NCC31CN(Cc2cc(F)ccc2F)C1	-	-	.	.	30.8
CC1CCN(C(=O)c2ccc3c(c2NCCO)C(=O)c2ccccc2C3=O)CC1	.	.	-	.	.
CCOC(=O)c1sc(C)c2c(=O)n(Cc3ccc(Cl)cc3)cnc12	-	-	-	50	-
C[C@@H]1CN([C@H](C)CO)C(=O)CCCn2cc(nn2)CO[C@H]1CN(C)Cc1ccccc1C(=O)O	-	-	.	-	-
C[C@@H]1CN([C@@H](C)CO)C(=O)Cc2cc(NC(=O)CCCCCC(=O)Nc3ccccc3N)ccc2O[C@@H]1CN(C)S(=O)(=O)c1cn(C)cn1	-	-	.	-	-
C[C@@H]1CN([C@@H](C)CO)C(=O)c2cc(NC(=O)Nc3cccc4ccccc34)ccc2O[C@@H](C)CCCCO[C@H]1CN(C)Cc1ccc2c(c1)OCO2	.	-	.	.	-
COc1ccc(CC(=O)Nc2cccc(C(C)=O)c2)cc1S(=O)(=O)N1CCOCC1	-	-	-	-	?
Cc1ccccc1S(=O)(=O)N1C[C@@H](O)COC[C@H]2O[C@H](CC(=O)N3CCC(Cc4ccccc4)CC3)CC[C@@H]21	-	-	.	-	68
C[C@@H]1CN([C@@H](C)CO)C(=O)c2cc(C3=CCCC3)cnc2O[C@H]1CN(C)C(=O)Nc1ccc(C(F)(F)F)cc1	-	-	.	-	-
O=C(c1ccccc1)N1C[C@H]2[C@@H](c3ccccc31)[C@@H](CO)N2C(=O)CN1CCOCC1	.	-	.	-	-
Nn1c(SCC(=O)N2CCCC2)nnc1-c1cccs1	-	-	32.9	-	-
COCCNC(=O)C[C@@H]1CC[C@H](NC(=O)NC2CCCC2)[C@@H](CO)O1	-	-	.	-	22
O=S(=O)(c1ccc(OCC(O)CN2CCCC2)cc1)N1CCOCC1 (stereo not drawn)	-	.	-	.	.
O=C(C1CCOCC1)N1CC(=O)N2[C@H](C1)[C@@H](c1ccc(-c3ccccc3F)cc1)[C@@H]2CO	.	-	.	-	23
COc1ccc(NC(=O)N(C)C[C@H]2Oc3ccc(NS(=O)(=O)c4c(C)noc4C)cc3C(=O)N([C@H](C)CO)C[C@H]2C)cc1	.	-	.	-	-
